ΔTm, IC50 and Activity data for 12 molecules are collected here from ChEMBL document CHEMBL1137001, “Synthesis and evaluation of 9-O-substituted berberine derivatives containing aza-aromatic terminal group as highly selective telomeric G-quadruplex stabilizing ligands” (Bioorg Med Chem Lett, 2009).

Calls of active or inactive are those of the source. The calls are words filed in the database; no cut-off is given here.

Assay [1] deals with Nucleic Acid. The assay is described as follows: Binding affinity to human telomeric G-quadruplex F21T DNA assessed as change in melting temperature at 2.0 uM by FRET assay. The assay is classed as nucleic-acid assay.
In assay [2] the test system is Nucleic Acid. The experiment in a line: Inhibition of G-quadruplex HTG21 oligomer hybridization by PCR stop assay. In kind it is nucleic-acid assay. Put shortly: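 HTG21 was amplified by PCR in the presence of compound, and products were separated on gel. IC50 is the concentration that inhibits amplification by 50%.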
Assay [3] can be described thus: Inhibition of telomerase from human MCF7 cellular extract by cell free TRAP assay. The gist of the method: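 TRAP assay. Compounds at various concentrations were added to a telomerase reaction mixture containing extract from cracked MCF-7 breast carcinoma cells, and IC50 values were derived.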
Assay [4] has as its system Nucleic Acid. The assay is described as follows: Binding affinity to hairpin duplex F10T DNA assessed as change in melting temperature at 2.0 uM by FRET assay.
Assay [5] relates to Nucleic Acid. The assay is described as follows: Induction of G-quadruplex structure formation in HTG21 oligomer assessed as formation of antiparallel quadruplex structure by CD spectroscopy. In kind it is nucleic-acid assay.

As usually defined, the ΔTm is the shift of the melting midpoint relative to a reference. One may read the IC50 as the concentration that gives 50% inhibition. The low end stands for inhibition by little substance, the high end for a need for much substance. Take `COc1ccc2cc3[n+](cc2c1OCCC[n+]1cccc2ccccc21)CCc1cc2c(cc1-3)OCO2`: the shift in melting temperature (ΔTm) was 20 °C in assay [1] and 0 °C in assay [4]. In addition, the IC50 in assay [2] was 8 µM; in assay [3] it was 15 µM.
For `COc1ccc2cc3[n+](cc2c1OCCCn1cc[n+](C)c1)CCc1cc2c(cc1-3)OCO2` the same measures were 17 °C, 0 °C, 8 µM and 16 µM.
`COc1ccc2cc3[n+](cc2c1OCCCOc1ccncc1)CCc1cc2c(cc1-3)OCO2`: the shift in melting temperature (ΔTm) was 10 °C in assay [1] and 0 °C in assay [4]. For the same molecule, the 50% inhibitory concentration (IC50) in assay [2] was 12 µM; in assay [3] it was 28 µM.
For `COc1ccc2cc3[n+](cc2c1OCCCCCC[n+]1ccccc1)CCc1cc2c(cc1-3)OCO2` the same measures were 20 °C, 0 °C, 4 µM and 15 µM.
Turning to `COc1ccc2cc3[n+](cc2c1OCCCCC[n+]1ccccc1)CCc1cc2c(cc1-3)OCO2`, the shift in melting temperature (ΔTm) in assay [1] came out at 21 °C; in assay [4], 0.5 °C. Moreover, the values for the IC50 in assay [2] and in assay [3] were 7 µM and 15 µM, respectively.
For `COc1ccc2cc3[n+](cc2c1OCCC[n+]1cccc(F)c1)CCc1cc2c(cc1-3)OCO2` the same measures were 20 °C, 0 °C, 6 µM and 16 µM.
On to `COc1ccc2cc3[n+](cc2c1OCCCn1ccc(N)nc1=O)CCc1cc2c(cc1-3)OCO2`, for which the thermal shift (ΔTm) in assay [1] is 13 °C; in assay [4], 0 °C. Further, the IC50 worked out at 14 µM in assay [2] and 22 µM in assay [3].
For `COc1ccc2cc3[n+](cc2c1OCCC[n+]1ccccc1)CCc1cc2c(cc1-3)OCO2` the same measures were 18 °C, 0.5 °C, 8 µM and 17 µM.
Take `COc1ccc2cc3[n+](cc2c1OCCC[n+]1ccc(N(C)C)cc1)CCc1cc2c(cc1-3)OCO2`: the result in assay [5] was Active. For the same molecule, the shift in melting temperature (ΔTm) is 25 °C in assay [1] and 0 °C in assay [4]. The concentration for half-maximal inhibition (IC50) in assay [2] stood at 4 µM; in assay [3], 14 µM.
As to `COc1ccc2cc3[n+](cc2c1OCCC[n+]1cccc(C)c1)CCc1cc2c(cc1-3)OCO2`, the ΔTm came out at 21 °C in assay [1] and 0.5 °C in assay [4]. In addition, the concentration for half-maximal inhibition (IC50) was 6 µM in assay [2] and 14 µM in assay [3].
Consider `COc1ccc2cc3[n+](cc2c1OC)CCc1cc2c(cc1-3)OCO2`, for which the ΔTm in assay [1] is 4 °C; in assay [4], 1 °C.
For `COc1ccc2cc3[n+](cc2c1OCCCN1CCCCC1)CCc1cc2c(cc1-3)OCO2`, the concentration for half-maximal inhibition (IC50) in assay [2] is 7 µM; in assay [3] it was 16 µM.
